Assay results taken from ChEMBL document CHEMBL1127529, “Antipsoriatic anthrones with modulated redox properties. 2. Novel derivatives of chrysarobin and isochrysarobin--antiproliferative activity and 5-lipoxygenase inhibition” (J Med Chem, 1994).

Tests used:
[1] = Reducing activity against 2,2-diphenyl-1-picrylhydrazyl (DPPH) with equimolar compound; format: functional
Summary of the method: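 Test compound and DPPH, each 10⁻⁴ M in acetone/PBS (1-1 v/v), mixed 1 mL + 1 mL. DPPH reduction followed spectrophotometrically at 516 nm. Reciprocal DPPH concentration plotted against time gave straight lines, and second-order rate constants (M⁻¹ s⁻¹) were taken from the slopes. Values are means, N = 3-6. Highly reactive compounds gave approximate values only.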

[2] = target: T1, Polyunsaturated fatty acid 5-lipoxygenase (Homo sapiens, UniProt P09917); assay: Inhibitory concentration against arachidonic acid 5-lipoxygenation; format: functional
T1 sequence (P09917 whole entry): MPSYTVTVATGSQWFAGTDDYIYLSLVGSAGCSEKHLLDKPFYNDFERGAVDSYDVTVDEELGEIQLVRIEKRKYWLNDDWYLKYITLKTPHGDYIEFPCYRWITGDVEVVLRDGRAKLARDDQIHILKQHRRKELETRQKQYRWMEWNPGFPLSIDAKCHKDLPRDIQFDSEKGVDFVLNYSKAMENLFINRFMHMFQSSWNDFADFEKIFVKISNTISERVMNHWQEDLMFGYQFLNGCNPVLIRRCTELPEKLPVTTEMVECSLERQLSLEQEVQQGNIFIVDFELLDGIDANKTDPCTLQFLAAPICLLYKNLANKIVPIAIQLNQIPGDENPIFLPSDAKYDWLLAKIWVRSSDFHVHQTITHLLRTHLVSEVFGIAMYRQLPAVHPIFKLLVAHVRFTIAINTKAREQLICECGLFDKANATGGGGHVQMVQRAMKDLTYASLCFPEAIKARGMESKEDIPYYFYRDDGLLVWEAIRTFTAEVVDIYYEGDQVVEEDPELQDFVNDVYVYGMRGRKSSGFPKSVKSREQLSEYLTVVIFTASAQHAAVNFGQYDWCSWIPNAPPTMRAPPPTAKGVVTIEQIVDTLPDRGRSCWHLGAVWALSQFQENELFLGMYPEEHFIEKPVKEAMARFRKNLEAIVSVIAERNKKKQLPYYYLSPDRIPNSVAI
Summary of the method: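 Bovine PMNL (10^7 cells/mL) were stimulated with Ca-ionophore. Compound was preincubated for 15 min at 37 °C.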

[3] = tested on: HaCaT; assay: Antiproliferative activity against HaCaT cells; format: functional, cell-based; settings: Homo sapiens
Summary of the method: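 HaCaT human keratinocytes were kept in DMEM with 10% FCS, penicillin and streptomycin at 37 °C under 8% CO2. After 48 h the cells were detached with trypsin/EDTA and counted by phase-contrast microscopy.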

[4] = tested on: Liposome; assay: Inhibition of 2,2'-azobis(2-aminopropane)hydrochloride (AAPH) induced lipid peroxidation in bovine brain phospholipid liposomes; format: functional, subcellular, Bos taurus

Compound: O=C1c2c(O)cccc2Cc2cccc(O)c21 [ANTHRALIN]
- kDPPH [1]: 24.2 M⁻¹ s⁻¹
- IC50 [2]: 7 µM
- IC50 [3]: 0.2 µM
- IC50 [4]: 79 µM
